Data from ChEMBL document CHEMBL1142307, “Design, synthesis, and radiosensitizing activities of sugar-hybrid hypoxic cell radiosensitizers” (Bioorg Med Chem, 2008).

Key:
[1] = Radiosensitizing activity at hypoxic mouse EMT6/KU cells assessed as enhancement ratio relative to etanidazole; assay type: functional
[2] = Partition coefficient by Shake flask method; assay type: physicochemical; details: octanol/water
How it was run: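 1 mg compound dissolved in 0.1 M phosphate buffer pH 7.40 as stock; absorbance read at 325 nm before partitioning. 3 mL stock stirred vigorously with phosphate buffer-saturated n-octanol (20–300 mL) at room temperature for 2 h. Aqueous phase absorbance at 325 nm measured after phase separation; P_oct calculated from pre/post absorbance.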

Row | P (partition coefficient) [2] | SMILES | Ratio [1]
1 | 0.056 | CN(CCO)C(=O)Cn1ccnc1[N+](=O)[O-] | 1.75
2 | 0.051 | CC(=O)N[C@H]1[C@H](OCCN(C)C(=O)Cn2ccnc2[N+](=O)[O-])O[C@H](COC(C)=O)[C@H](OC(C)=O)[C@@H]1OC(C)=O | 1.47
3 | < 0.01 | CN(CCO[C@@H]1O[C@H](CO)[C@H](O)[C@H](O)[C@H]1O)C(=O)Cn1ccnc1[N+](=O)[O-] | 1.4
4 | < 0.01 | CN(CCO[C@@H]1O[C@H](CO)[C@@H](O)[C@H](O)[C@H]1O)C(=O)Cn1ccnc1[N+](=O)[O-] | 1.33
5 | 0.0697 | CC(=O)OC[C@H]1O[C@H](OCCN(C)C(=O)Cn2ccnc2[N+](=O)[O-])[C@@H](OC(C)=O)[C@@H](OC(C)=O)[C@@H]1OC(C)=O | 1.88
6 | < 0.01 | CC(=O)N[C@H]1[C@H](OCCN(C)C(=O)Cn2ccnc2[N+](=O)[O-])O[C@H](CO)[C@H](O)[C@@H]1O | 1.43
7 | < 0.01 | CN(CCO[C@H]1O[C@H](CO)[C@@H](O)[C@H](O)[C@@H]1O)C(=O)Cn1ccnc1[N+](=O)[O-] | 1.41
8 | 0.105 | CC(=O)OC[C@H]1O[C@@H](OCCN(C)C(=O)Cn2ccnc2[N+](=O)[O-])[C@H](OC(C)=O)[C@@H](OC(C)=O)[C@@H]1OC(C)=O | 2.3
9 | 0.0355 | CC(=O)OC[C@H]1O[C@@H](OCCN(C)C(=O)Cn2ccnc2[N+](=O)[O-])[C@H](OC(C)=O)[C@@H](OC(C)=O)[C@H]1OC(C)=O | 1.63
